Test [1] deals with Alpha adrenergic receptor 1A and 1D (Rattus norvegicus) (UniProt P23944+P43140). As to the kind of experiment: Selectivity given as ratio of pKb value against Alpha-1D receptor to pKb value against alpha1A receptor in rat. It is filed as functional.
A short description of test [2]: Selectivity given as ratio of pKb value against Alpha-1D receptor to pKb value against Alpha-1B receptor in rat. It counts as functional.
Test [3] deals with Adrenergic receptors; alpha-1 A & B (Homo sapiens) (UniProt P35348+P35368). As to the kind of experiment: Selectivity over alpha-1a/alpha-1b. It is filed as protein assay.
In test [4] the target is T1, Alpha-1B adrenergic receptor (Rattus norvegicus) (UniProt P15823).
T1 sequence (whole entry): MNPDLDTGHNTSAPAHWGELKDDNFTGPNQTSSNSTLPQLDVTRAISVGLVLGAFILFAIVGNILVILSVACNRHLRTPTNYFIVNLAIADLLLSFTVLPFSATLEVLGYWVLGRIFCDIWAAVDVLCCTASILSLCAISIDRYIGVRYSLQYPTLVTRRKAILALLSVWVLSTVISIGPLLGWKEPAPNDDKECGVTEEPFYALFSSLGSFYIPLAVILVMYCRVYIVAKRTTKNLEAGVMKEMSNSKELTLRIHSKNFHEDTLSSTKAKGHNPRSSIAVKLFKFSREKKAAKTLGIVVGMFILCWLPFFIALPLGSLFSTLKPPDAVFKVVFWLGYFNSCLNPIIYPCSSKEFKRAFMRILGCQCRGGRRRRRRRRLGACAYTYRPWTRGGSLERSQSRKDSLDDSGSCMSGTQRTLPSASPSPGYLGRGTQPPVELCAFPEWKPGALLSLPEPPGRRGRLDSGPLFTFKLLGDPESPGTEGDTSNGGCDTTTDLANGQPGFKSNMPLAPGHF
The test can be described thus: Inhibition of (-)-phenylephrine-induced contraction of rat spleen (Alpha-1B adrenergic receptor ). It counts as functional, tissue-based. The essentials: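 Rat spleen strips in buffer containing 4 µM propranolol to block β-adrenoceptors, 1 g resting tension, 2 h equilibration. Isometric cumulative phenylephrine curves at 30 min intervals; first discarded, second control.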

The target in test [5] is Alpha adrenergic receptor (1a and 1d) (Homo sapiens) (UniProt P35348+P25100). The test can be described thus: Selectivity over human alpha-1d/alpha-1a receptor. It is filed as protein assay.
Test [6] deals with T2, Alpha-1D adrenergic receptor (Homo sapiens, UniProt P25100).
T2 sequence (P25100 whole entry): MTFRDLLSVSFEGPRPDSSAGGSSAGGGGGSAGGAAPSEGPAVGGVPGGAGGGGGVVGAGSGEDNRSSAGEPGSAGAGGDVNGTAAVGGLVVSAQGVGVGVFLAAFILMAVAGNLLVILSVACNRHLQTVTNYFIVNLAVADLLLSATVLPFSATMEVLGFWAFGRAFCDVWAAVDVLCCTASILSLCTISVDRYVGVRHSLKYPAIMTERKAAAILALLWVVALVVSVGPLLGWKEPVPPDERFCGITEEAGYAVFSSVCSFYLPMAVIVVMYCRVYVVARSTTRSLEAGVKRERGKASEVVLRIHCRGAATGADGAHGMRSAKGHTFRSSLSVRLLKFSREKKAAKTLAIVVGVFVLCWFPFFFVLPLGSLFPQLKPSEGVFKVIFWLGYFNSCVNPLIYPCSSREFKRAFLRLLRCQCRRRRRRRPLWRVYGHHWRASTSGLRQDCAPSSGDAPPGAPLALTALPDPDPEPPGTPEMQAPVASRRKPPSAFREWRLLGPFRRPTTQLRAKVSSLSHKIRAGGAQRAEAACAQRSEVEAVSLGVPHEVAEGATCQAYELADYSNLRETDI
The test can be described thus: Affinity constant towards human recombinant Alpha-1D adrenergic receptor using [3H]prazosin (from CHO cells) as radioligand by radioligand binding assay. It is filed as cell-based. The essentials:
(§1)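 Membranes of CHO cells stably expressing each cloned human α1 subtype (30 µg protein) incubated with 0.1-0.4 nM [3H]prazosin in 50 mM Tris-HCl pH 7.4, 30 min at 25 °C, with competitor. Nonspecific binding with 10 µM phentolamine. Stopped by ice-cold buffer and filtration on PEI-pretreated filters. IC50 by curve fitting, Ki via Cheng-Prusoff. Mean of two to three experiments in triplicate.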

The target of test [7] is T3, Alpha-1A adrenergic receptor (Homo sapiens, UniProt P35348).
T3 sequence (P35348 whole entry): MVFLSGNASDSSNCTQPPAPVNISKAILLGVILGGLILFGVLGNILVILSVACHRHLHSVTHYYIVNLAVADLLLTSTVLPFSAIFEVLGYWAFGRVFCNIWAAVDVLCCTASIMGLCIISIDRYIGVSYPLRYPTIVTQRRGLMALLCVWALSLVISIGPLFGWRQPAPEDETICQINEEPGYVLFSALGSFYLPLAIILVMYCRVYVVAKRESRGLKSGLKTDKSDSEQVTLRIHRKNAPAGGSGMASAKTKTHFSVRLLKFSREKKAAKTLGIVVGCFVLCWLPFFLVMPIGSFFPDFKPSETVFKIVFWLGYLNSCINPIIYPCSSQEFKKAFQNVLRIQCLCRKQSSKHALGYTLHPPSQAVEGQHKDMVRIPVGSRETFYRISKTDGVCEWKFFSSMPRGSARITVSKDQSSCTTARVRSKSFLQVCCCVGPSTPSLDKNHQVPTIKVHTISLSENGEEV
As to the kind of experiment: Affinity constant towards human recombinant Alpha-1A adrenergic receptor using [3H]prazosin (from CHO cells) as radioligand by radioligand binding assay. It is filed as cell-based.

The target of test [8] is T4, Alpha-1B adrenergic receptor (Homo sapiens, UniProt P35368).
T4 sequence (P35368 whole entry): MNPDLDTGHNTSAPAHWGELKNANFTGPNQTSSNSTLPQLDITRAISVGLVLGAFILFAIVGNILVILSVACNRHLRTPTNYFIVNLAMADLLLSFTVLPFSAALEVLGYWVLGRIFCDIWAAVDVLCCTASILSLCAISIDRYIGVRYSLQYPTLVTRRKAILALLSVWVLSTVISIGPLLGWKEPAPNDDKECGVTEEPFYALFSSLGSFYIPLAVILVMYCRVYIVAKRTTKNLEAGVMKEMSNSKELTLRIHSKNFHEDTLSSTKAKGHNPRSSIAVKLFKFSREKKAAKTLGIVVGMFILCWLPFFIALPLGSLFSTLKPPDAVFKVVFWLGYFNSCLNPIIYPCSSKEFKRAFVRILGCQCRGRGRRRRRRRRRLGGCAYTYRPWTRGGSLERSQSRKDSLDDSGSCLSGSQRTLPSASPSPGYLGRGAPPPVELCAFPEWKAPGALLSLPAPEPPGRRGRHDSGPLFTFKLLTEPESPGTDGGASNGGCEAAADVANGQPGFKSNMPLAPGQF
The test can be described thus: Affinity constant towards human recombinant Alpha-1B adrenergic receptor using [3H]prazosin (from CHO cells) as radioligand by radioligand binding assay. It counts as cell-based. In outline:
as §1

Sequence of Alpha adrenergic receptor 1A and 1D (Rattus norvegicus) (P23944 whole entry, looked up): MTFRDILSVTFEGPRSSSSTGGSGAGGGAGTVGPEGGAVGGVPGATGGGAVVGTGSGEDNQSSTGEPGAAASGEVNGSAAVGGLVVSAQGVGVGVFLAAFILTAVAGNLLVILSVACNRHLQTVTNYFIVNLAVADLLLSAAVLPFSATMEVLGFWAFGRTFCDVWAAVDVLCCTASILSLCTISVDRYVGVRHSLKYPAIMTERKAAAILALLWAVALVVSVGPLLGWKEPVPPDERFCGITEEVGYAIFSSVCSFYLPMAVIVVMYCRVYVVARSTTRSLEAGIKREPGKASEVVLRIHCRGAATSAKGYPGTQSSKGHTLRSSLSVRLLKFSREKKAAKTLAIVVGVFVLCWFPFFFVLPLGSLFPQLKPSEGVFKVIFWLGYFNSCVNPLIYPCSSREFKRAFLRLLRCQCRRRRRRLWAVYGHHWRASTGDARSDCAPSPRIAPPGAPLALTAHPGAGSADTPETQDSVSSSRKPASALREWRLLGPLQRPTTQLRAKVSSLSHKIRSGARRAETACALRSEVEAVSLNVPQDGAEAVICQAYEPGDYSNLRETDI
Sequence of Alpha adrenergic receptor 1A and 1D (Rattus norvegicus) (P43140 whole entry, looked up): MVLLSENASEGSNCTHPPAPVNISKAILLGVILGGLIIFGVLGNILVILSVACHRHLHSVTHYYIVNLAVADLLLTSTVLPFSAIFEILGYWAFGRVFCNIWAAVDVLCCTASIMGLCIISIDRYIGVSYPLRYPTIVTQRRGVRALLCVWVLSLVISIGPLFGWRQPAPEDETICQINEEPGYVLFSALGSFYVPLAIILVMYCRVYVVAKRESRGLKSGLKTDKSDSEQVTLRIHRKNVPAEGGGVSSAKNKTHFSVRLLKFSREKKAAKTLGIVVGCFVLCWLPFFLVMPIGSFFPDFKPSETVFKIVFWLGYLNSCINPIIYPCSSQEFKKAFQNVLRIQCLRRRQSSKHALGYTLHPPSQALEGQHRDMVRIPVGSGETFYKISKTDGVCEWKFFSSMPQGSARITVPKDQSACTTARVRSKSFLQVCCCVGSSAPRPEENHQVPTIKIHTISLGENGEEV

Broadly, the pKb is the Kb on a negative log10 scale, so that one unit is a factor of ten. A lower pKb goes with a high Kb. A word on the Ki: it is the dissociation constant of the complex between target and ligand, obtained from inhibition or displacement. For `CN(CCOc1ccccc1)CC1COC(c2ccccc2)(c2ccccc2)O1.O=C(O)C(=O)O` (stereo unspecified), the Selectivity in test [1] was 10; in test [2], 6; in test [3], 0.3; in test [5] it was less than 0.9. The same compound came in with a pKb in test [4] of 5.31. Also, the Ki in test [6] was greater than 1000 nM; in test [7] it was 832 nM; in test [8], 257 nM.

For `COc1ccccc1OCCNCC1COC(c2ccccc2)(c2ccccc2)O1.O=C(O)C(=O)O` (stereo unspecified), the Selectivity worked out at 13 in test [1], 20 in test [2], 2 in test [3] and 3 in test [5]. Moreover, the Ki in test [6] is 9.33 nM; in test [7], 24.5 nM; in test [8], 45.7 nM.

Turning to `O=C(O)C(=O)O.c1ccc(OCCNCC2COC(c3ccccc3)(c3ccccc3)O2)cc1` (stereo unspecified), the Selectivity in test [1] was determined as 162; in test [2], 324; in test [3] it was 2; in test [5], 3. Moreover, the pKb in test [4] was determined as 5.86. Moreover, the Ki in test [6] is 11.5 nM; in test [7], 37.2 nM; in test [8], 63.1 nM.

Turning to `C[N+](C)(CCOc1ccccc1)CC1COC(c2ccccc2)(c2ccccc2)O1.O=C([O-])C(=O)O` (stereo unspecified), the Selectivity in test [1] was greater than 15; in test [2], 4; in test [3], 0.6; in test [5], less than 0.03. This compound also registered a pKb in test [4] of 5.6. Moreover, the Ki in test [6] is greater than 1000 nM; in test [7] it was 33.9 nM; in test [8] it was 20.4 nM.

The values are drawn from ChEMBL document CHEMBL1136765, “1,3-dioxolane-based ligands as a novel class of alpha1-adrenoceptor antagonists” (J Med Chem, 2003).
